Test results taken from paper PMC8553517 (ACS infectious diseases, 2021).

Tests used:
[1] = tested on: intracellular L. donovani; assay: L. donovani-infected macrophage assay; type: cell-based, Leishmania donovani; conditions: for IC50: read-out: IC50 against L. donovani; for inhibition at 50 µM: read-out: Inhibition of parasitemia at 50 μM, 50 μM
[2] = biological target: recombinant L. donovani CYP51 (Leishmania donovani, UniProt A0A3S7WRS7); assay: Fluorescence-based L. donovani CYP51 inhibition assay; type: biochemical
HepG2 cells = assay: HepG2 toxicity assay; type: cell-based; conditions: for IC50: Homo sapiens, HepG2, 72 h, read-out: IC50 against HepG2
J774 macrophages = assay: J774 macrophage toxicity assay; type: cell-based, mouse; conditions: for IC50: Mus musculus, J774, read-out: IC50 against J774 macrophages
[3] = Microsomal stability, human liver microsomes; type: in vitro ADME; conditions: for remaining at 1 h, 3 μM: human, liver microsomes
L. donovani CYP51 = L. donovani CYP51 ligand binding spectra; set-up: species or system Leishmania donovani; conditions: titration of CYP51; absorbance maximum 431 nm, minimum 412–413 nm
How it was run: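 Purified N-terminally truncated L. donovani CYP51 (CYP51-32c, His-tagged; purity by SDS-PAGE/anti-His Western blot, CO-difference spectra) at 0.5 µM, titrated in 30 mM potassium phosphate pH 7.4 with 0.1 mM EDTA and 20% glycerol. […], and sample-minus-reference difference spectra were recorded.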

recombinant human CYP3A4 = recombinant human CYP3A4 (Homo sapiens, UniProt P08684); assay: Inhibition of recombinant human CYP3A4; type: in vitro ADME
[4] = Microsomal stability, mouse liver microsomes; type: in vitro ADME; conditions: for remaining at 1 h, 3 μM: mouse, liver microsomes
[5] = tested on: L. donovani-infected female BALB/c mice; assay: Murine visceral leishmaniasis model; type: in vivo; conditions: 10 mg/kg/day × 5 p.o.
How it was run: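 Female BALB/c mice infected with L. donovani; groups of four. Dosing by oral gavage for 5 consecutive days, starting one week post-infection. Test compound was given at 75 or 37.5 mg/kg/day in 50% PEG400/50% water. Reference drug miltefosine was given at 10 mg/kg/day in water. The vehicle control group received PEG-400. Liver parasitemia was determined three days after the final dose, reported as percent reduction (mean ± S.E.M.).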

[6] = Leishmania donovani, Macrophage
[7] = substrate 3 μM, LC-MS detection
[8] = Leishmania donovani, Macrophage, intracellular L. donovani, mean ± S.E.M., n=3

Sequence of recombinant human CYP3A4 (P08684 whole entry): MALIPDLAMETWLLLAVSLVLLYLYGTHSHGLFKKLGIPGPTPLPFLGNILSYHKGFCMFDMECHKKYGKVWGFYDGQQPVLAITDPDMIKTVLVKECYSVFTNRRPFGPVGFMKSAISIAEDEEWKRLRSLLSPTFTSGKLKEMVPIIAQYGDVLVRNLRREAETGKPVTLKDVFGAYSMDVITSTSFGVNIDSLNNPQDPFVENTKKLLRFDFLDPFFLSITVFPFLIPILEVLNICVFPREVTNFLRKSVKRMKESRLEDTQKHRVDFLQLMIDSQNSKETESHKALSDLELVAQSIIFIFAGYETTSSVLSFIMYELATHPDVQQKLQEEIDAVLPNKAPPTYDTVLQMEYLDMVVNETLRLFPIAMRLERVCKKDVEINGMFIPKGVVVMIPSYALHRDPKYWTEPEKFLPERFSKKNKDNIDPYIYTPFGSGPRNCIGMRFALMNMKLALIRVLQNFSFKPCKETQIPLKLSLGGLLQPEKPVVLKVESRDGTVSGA

C[C@@H]1[C@H](O)[C@@H](C)/C=C/C=C/C=C/C=C/C=C/C=C/C=C/[C@H](O[C@@H]2O[C@H](C)[C@@H](O)[C@H](N)[C@@H]2O)C[C@@H]2O[C@](O)(C[C@@H](O)C[C@@H](O)[C@H](O)CC[C@@H](O)C[C@@H](O)CC(=O)O[C@H]1C)C[C@H](O)[C@H]2C(=O)O [Amphotericin B, reference compound]
IC50 [1, 6]: 0.045 ± 0.003 µM

CC(C)Oc1cc(NC(=N)c2ccccn2)ccc1-c1ccc(-c2ccc(NC(=N)c3ccccn3)cc2OC(C)C)o1 [Compound 1, reference compound]
Inhibition of L. donovani CYP51 (in words) ([2]; at concentrations 5–10 times greater than their IC50 against intracellular L. donovani, M.Z. Wang, unpublished observations): weak inhibitors

N=C(Nc1ccc(OCCn2ccnc2)cc1)c1ccccn1 [Compound 9a, N-(4-(2-(1H-imidazol-1-yl)ethoxy)phenyl) picolinimidamide]
IC50 [1, 6]: > 50 µM | IC50 (HepG2 cells): > 50 µM | IC50 (J774 macrophages): > 50 µM | IC50 [2]: 21 ± 1 µM

N=C(Nc1ccc(OCCn2cncn2)cc1)c1ccccn1 [Compound 9b, N-(4-(2-(1H-1,2,4-triazol-1-yl)ethoxy)phenyl) picolinimidamide]
IC50 [1, 6]: > 100 µM | IC50 (HepG2 cells): > 100 µM | IC50 (J774 macrophages): > 50 µM | IC50 [2]: 35 ± 2 µM

N=C(Nc1ccc(OCCCn2ccnc2)cc1)c1ccccn1 [Compound 9c, N-(4-(3-(1H-imidazol-1-yl)propoxy)phenyl) picolinimidamide]
IC50 [1, 6]: > 25 µM | IC50 (HepG2 cells): > 50 µM | IC50 (J774 macrophages): > 50 µM | IC50 [2]: 22 µM

N=C(Nc1ccc(OCCCCn2ccnc2)cc1)c1ccccn1 [Compound 9d, N-(4-(4-(1H-imidazol-1-yl)butoxy)phenyl) picolinimidamide]
IC50 [1, 6]: 18 ± 3 µM | IC50 (HepG2 cells): > 20 µM | IC50 (J774 macrophages): > 50 µM | IC50 [2]: 6.4 ± 0.1 µM

N=C(Nc1ccc(OCCCCn2cncn2)cc1)c1ccccn1 [Compound 9e, N-(4-(4-(1H-1,2,4-triazol-1-yl)butoxy)phenyl) picolinimidamide]
IC50 [1, 6]: > 100 µM | IC50 (HepG2 cells): > 100 µM | IC50 (J774 macrophages): > 50 µM | IC50 [2]: 89 ± 4 µM

N=C(Nc1ccc(OCCCCCn2ccnc2)cc1)c1ccccn1 [Compound 9f, N-(4-((5-(1H-imidazol-1-yl)pentyl)oxy)phenyl) picolinimidamide]
IC50 [1, 6]: 13 ± 5 µM | IC50 (HepG2 cells): 42 ± 4 µM | IC50 (J774 macrophages): > 50 µM | IC50 [2]: 4.8 ± 0.1 µM

N=C(Nc1ccc(OCCCCCCn2ccnc2)cc1)c1ccccn1 [Compound 9g, N-(4-((6-(1H-imidazol-1-yl)hexyl)oxy)phenyl) picolinimidamide]
IC50 [1, 6]: 8.8 ± 0.6 µM | IC50 (HepG2 cells): 20 ± 3 µM | IC50 (J774 macrophages): > 40 µM | IC50 [2]: 1.3 ± 0.1 µM

N=C(Nc1ccc(OCCCCCCCCn2ccnc2)cc1)c1ccccn1 [Compound 9h, N-(4-((8-(1H-imidazol-1-yl)octyl)oxy)phenyl) picolinimidamide]
remaining at 1 h, 3 μM [3]: 100% | Degradation by human liver microsomes (in words) ([3]; over a period of one hour, substrate 3 μM): not degraded | IC50 [1, 6]: 1 µM | IC50 (HepG2 cells): 12 ± 3 µM | IC50 (J774 macrophages): 11 ± 1 µM | IC50 [2]: 0.36 ± 0.03 µM | CYP51 binding spectrum type (L. donovani CYP51): typical Type II binding spectra | IC50 (recombinant human CYP3A4): 0.047 ± 0.003 µM

N=C(Nc1ccc(OCCCCCCCCn2ccnc2)c(Cl)c1)c1ccccn1 [Compound 9i, N-(4-((8-(1H-imidazol-1-yl)octyl)oxy)-3-chlorophenyl) picolinimidamide]
IC50 [1, 6]: 1.3 ± 0.2 µM | IC50 (HepG2 cells): 7.7 ± 1.5 µM | IC50 (J774 macrophages): 6.8 ± 0.7 µM | IC50 [2]: 0.18 ± 0.01 µM | Fold more potent as inhibitor of L. donovani CYP51 compared to 9h ([2]; compared to 9h): about 2 fold

N=C(Nc1ccc(OCCCCCCCCn2ccnc2)cc1Cl)c1ccccn1 [Compound 9j, N-(4-((8-(1H-imidazol-1-yl)octyl)oxy)-2-chlorophenyl) picolinimidamide]
IC50 [1, 6]: 2.1 ± 0.2 µM | IC50 (HepG2 cells): 8.6 ± 1.2 µM | IC50 (J774 macrophages): 8.6 ± 1.2 µM | IC50 [2]: 0.15 ± 0.01 µM | Fold more potent as inhibitor of L. donovani CYP51 compared to 9h ([2]; compared to 9h): about 2 fold

N=C(Nc1ccc(OCCCCCCCCn2cncn2)cc1)c1ccccn1 [Compound 9k, N-(4-((8-(1H-1,2,4-triazol-1-yl)octyl)oxy)phenyl) picolinimidamide]
inhibition at 12.5 µM ([1]; Leishmania donovani, Macrophage, read-out: Inhibition of parasitemia at 12.5 μM, 12.5 μM, intracellular L. donovani, mean ± S.E.M., n=3): ~50% | Decrease in potency against intracellular L. donovani compared with 9h ([1]; compared with 9h): > 10 fold | IC50 (HepG2 cells): 32 ± 5 µM | IC50 (J774 macrophages): 36 ± 1 µM | IC50 [2]: 1.9 ± 0.1 µM

N=C(Nc1ccc(OCCCCCCCCCCn2ccnc2)cc1)c1ccccn1 [Compound 9l, N-(4-((10-(1H-imidazol-1-yl)decyl)oxy)phenyl) picolinimidamide]
Mouse liver microsome t1/2 [4, 7]: 1.13 h | Human liver microsome t1/2 [3, 7]: 0.95 h | IC50 [1, 6]: 1.4 ± 0.2 µM | IC50 (HepG2 cells): 6.9 ± 1 µM | IC50 (J774 macrophages): 4.9 ± 0.9 µM | IC50 [2]: 0.22 ± 0.01 µM

N=C(Nc1ccc(OCCCCCCCCn2cccc2)cc1)c1ccccn1 [Compound 9m, N-(4-((8-(1H-pyrrol-1-yl)octyl)oxy)phenyl) picolinimidamide]
IC50 [1, 6]: 1.7 ± 0.3 µM | IC50 (HepG2 cells): 13 ± 2 µM | IC50 (J774 macrophages): 11 ± 1 µM | IC50 [2]: 14 ± 1 µM | Fold less active as a CYP51 inhibitor than 9h ([2]; compared to 9h): 39 fold

N=C(Nc1ccc(OCCCCCCCCn2ccnc2)cc1)c1ccccc1 [Compound 9n, N-(4-((8-(1H-imidazol-1-yl)octyl)oxy)phenyl)benzimidamide]
IC50 [1, 6]: 1.2 ± 0.1 µM | IC50 (HepG2 cells): 4.9 ± 1 µM | Increase in HepG2 activity compared to 9h (HepG2 cells; compared to 9h): 2.4 fold | IC50 (J774 macrophages): 0.48 ± 0.02 µM | Increase in potency against J774 cells compared to 9h (J774 macrophages; compared to 9h): 22 fold | IC50 [2]: 0.34 ± 0.01 µM

COc1cc(NC(=N)c2ccccn2)ccc1OCCCCCCCCn1ccnc1 [Compound 17a, N-(4-((8-(1H-imidazol-1-yl)octyl)oxy)3-methoxyphenyl) picolinimidamide]
remaining at 1 h, 3 μM [4]: 100% | remaining at 1 h, 3 μM [3]: 100% | IC50 [1, 6]: 2.2 ± 0.3 µM | IC50 (HepG2 cells): 23 ± 2 µM | IC50 (J774 macrophages): 16 ± 1 µM | IC50 [2]: 0.57 ± 0.01 µM

CCOc1cc(NC(=N)c2ccccn2)ccc1OCCCCCCCCn1ccnc1 [Compound 17b, N-(4-((8-(1H-imidazol-1-yl)octyl)oxy)3-ethoxyphenyl) picolinimidamide]
IC50 [1, 6]: 1.9 ± 0.3 µM | IC50 (HepG2 cells): 13 µM | IC50 (J774 macrophages): 9 ± 1.3 µM | IC50 [2]: 0.53 ± 0.02 µM

CC(C)Oc1cc(NC(=N)c2ccccn2)ccc1OCCCCCCCCn1ccnc1 [Compound 17c, N-(4-((8-(1H-imidazol-1-yl)octyl)oxy)3-isopropoxyphenyl) picolinimidamide]
remaining at 1 h, 3 μM [4]: 100% | remaining at 1 h, 3 μM [3]: > 80% | IC50 [1, 6]: 0.97 ± 0.07 µM | IC50 (HepG2 cells): 18 ± 1 µM | IC50 (J774 macrophages): 7.8 ± 0.3 µM | IC50 [2]: 0.29 ± 0.01 µM

COc1cc(OCCCCCCCCn2ccnc2)ccc1NC(=N)c1ccccn1 [Compound 24a, N-(4-((8-(1H-imidazol-1-yl)octyl)oxy)-2-methoxyphenyl) picolinimidamide]
remaining at 1 h, 3 μM [4]: > 80% | remaining at 1 h, 3 μM [3]: > 80% | IC50 [1, 6]: 1.5 ± 0.4 µM | IC50 (HepG2 cells): 16 ± 2 µM | IC50 (J774 macrophages): 9.3 ± 0.5 µM | IC50 [2]: 0.36 ± 0.01 µM

CCOc1cc(OCCCCCCCCn2ccnc2)ccc1NC(=N)c1ccccn1 [Compound 24b, N-(4-((8-(1H-imidazol-1-yl)octyl)oxy)-2-ethoxyphenyl) picolinimidamide]
remaining at 1 h, 3 μM [4]: 100% | remaining at 1 h, 3 μM [3]: > 80% | IC50 [1, 6]: 0.73 ± 0.15 µM | IC50 (HepG2 cells): 12 ± 2 µM | IC50 (J774 macrophages): 6.8 ± 0.1 µM | IC50 [2]: 0.34 ± 0.01 µM

N=C(NCCCCCCCCn1ccnc1)c1ccccn1 [Compound 28, N-(8-(1H-imidazol-1-yl)octyl)picolinimidamide]
IC50 [1, 6]: > 100 µM | IC50 (HepG2 cells): > 100 µM

COc1cccc2c1C(=O)c1c(O)c3c(c(O)c1C2=O)C[C@@](O)(C(=O)CO)C[C@@H]3O[C@H]1C[C@H](N)[C@H](O)[C@H](C)O1 [Doxorubicin, reference compound]
IC50 (HepG2 cells): 0.2 ± 0.02 µM

OC(Cn1cncn1)(Cn1cncn1)c1ccc(F)cc1F [Fluconazole, fluconazole, reference compound]
inhibition at 50 µM [1, 8]: 16 ± 3% | IC50 [2]: 0.96 ± 0.03 µM

CC(=O)N1CCN(c2ccc(OCC3COC(Cn4ccnc4)(c4ccc(Cl)cc4Cl)O3)cc2)CC1 (centres unmarked) [Ketoconazole, ketoconazole, reference compound]
inhibition at 50 µM [1, 8]: 50 ± 7% | IC50 [2]: 0.048 ± 0.004 µM

CCCCCCCCCCCCCCCCOP(=O)([O-])OCC[N+](C)(C)C [Miltefosine, miltefosine, reference compound]
Reduction of liver infection [5]: 95 ± 2%

COc1cc([C@@H]2c3cc4c(cc3[C@H](O)[C@H]3COC(=O)[C@H]23)OCO4)cc(OC)c1OC [Podophyllotoxin, reference compound]
IC50 (J774 macrophages): 0.025 ± 0.001 µM

CC[C@@H]([C@H](C)O)n1ncn(-c2ccc(N3CCN(c4ccc(OC[C@@H]5CO[C@@](Cn6cncn6)(c6ccc(F)cc6F)C5)cc4)CC3)cc2)c1=O [Posaconazole, posaconazole, reference compound]
inhibition at 7.5 µM ([1]; Leishmania donovani, Macrophage, read-out: Inhibition of parasitemia at 7.5 μM, 7.5 μM, intracellular L. donovani, mean ± S.E.M., n=3): 47 ± 2% | IC50 [2]: 0.059 ± 0.001 µM

CCN(CC)CCCC(C)Nc1c2ccc(Cl)cc2nc2ccc(OC)cc12 (centres unmarked) [Quinacrine, reference compound]
IC50 (HepG2 cells): 5.5 ± 0.7 µM
